Tests used:
[1] = tested on: IL1β and Arg1 mRNA, brain cortex; test: Inflammatory gene expression; type: in vivo, rat; conditions: brain cortex 96 hours post-ROSC; not statistically significant
In short: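 Male Sprague-Dawley ex-breeder rats underwent 8 min untreated CA and 8 min CPR after gavage with test compound (800 mg/kg per dose) or 1% carboxymethylcellulose vehicle 16 and 2 h before CA; naive rats served as controls. At 96 h post-ROSC, cortical RNA was analysed by SYBR Green real-time PCR with exon-spanning primers and Gapdh reference. Results were calculated by ΔΔCt as fold induction, mean±SD, n=4-6/group, Kruskal-Wallis/Dunn's.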

[2] = tested on: rats resuscitated from cardiac arrest; test: Hemodynamics; type: in vivo, rat; conditions: mean±SD
[3] = tested on: rats resuscitated from cardiac arrest; test: Neurological deficit score; type: in vivo, rat; conditions: 24, 48, 72, and 96 hours post-ROSC, all time points; score 0 (normal) to 500 (brain death)
[4] = Plasma and hippocampal levels of 1-DL-MTRP by HPLC-MS/MS in CA/CPR rats; type: in vivo; conditions: rat
[5] = tested on: rats resuscitated from cardiac arrest; test: CPR outcomes and survival in rat model of electrically induced CA/CPR; type: in vivo
[6] = tested on: kynurenine pathway (IDO, tryptophan→kynurenine step)
[7] = tested on: rats resuscitated from cardiac arrest; test: Myocardial function by transthoracic echocardiography in CA/CPR rats; type: in vivo, rat
In short: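 Rats were pretreated by gavage with test compound (800 mg/kg per dose) or 1% carboxymethylcellulose 16 and 2 h before 8 min untreated CA and 8 min CPR. At 4 and 96 h post-ROSC, LV systolic function was assessed by transthoracic M-mode, 2D, pulsed, color and tissue Doppler echocardiography. Anaesthesia at 96 h was intraperitoneal thiopental 50 mg/kg, with 10 mg/kg recall doses if needed. Analysis used ordinary 2-way ANOVA with Sidak post hoc.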

[8] = tested on: rats resuscitated from cardiac arrest; test: Plasma high-sensitivity cardiac troponin T; type: in vivo, rat; conditions: median [quartile 1–quartile 3]
In short: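 Arterial blood was drawn from the femoral cannula into K3-EDTA tubes 15 min before CA and at 4 and 96 h post-ROSC. Rats had received gavage test compound (800 mg/kg per dose) or carboxymethylcellulose vehicle 16 and 2 h pre-CA, then 8 min CA and 8 min CPR. Plasma hs-cTnT was measured by electrochemiluminescence immunoassay and analysed by ordinary 2-way ANOVA with Sidak test.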

[9] = tested on: kynurenine pathway (IDO, tryptophan→kynurenine step); conditions: 96 hours post-ROSC
[10] = 2 oral doses of 800 mg/kg 16 and 2 hours before CA, 15 minutes pre-CA and 2 hours post-ROSC
[11] = 2 oral doses of 800 mg/kg 16 and 2 hours before CA, 96 hours post-ROSC

With `Cn1cc(CC(N)C(=O)O)c2ccccc21` (racemic) [1‐DL‐MTRP, 1‐methyl‐DL‐tryptophan] the Arg1 gene expression [1] was “tendency towards an increase”, the “CA-induced IL1β upregulation (mRNA)” value [1] was “slightly reduced” and the CPP ([2]; PR 10 min) was 57±21 mm Hg. For the same molecule, the DAP ([2]; PR 10 min) was 57±21 mm Hg, the HR ([2]; PR 10 min) was 237±54 beats per min and the MAP ([2]; PR 10 min) was 76±20 mm Hg. The SAP ([2]; PR 10 min) was 103±17 mm Hg, the CPP ([2]; PR 1 h) was 84±9 mm Hg and the DAP ([2]; PR 1 h) was 84±9 mm Hg. It also gave an HR ([2]; PR 1 h) of 335±12 beats per min, an MAP ([2]; PR 1 h) of 96±9 mm Hg and an SAP ([2]; PR 1 h) of 117±9 mm Hg. It also gave a CPP ([2]; PR 2 h) of 81±12 mm Hg, a DAP ([2]; PR 2 h) of 81±12 mm Hg and an HR ([2]; PR 2 h) of 360±20 beats per min. The MAP ([2]; PR 2 h) was 96±13 mm Hg, the SAP ([2]; PR 2 h) was 118±12 mm Hg and the CPP ([2]; PR 3 h) was 75±15 mm Hg. It also gave a DAP ([2]; PR 3 h) of 74±15 mm Hg, an HR ([2]; PR 3 h) of 358±23 beats per min and an MAP ([2]; PR 3 h) of 89±16 mm Hg. For the same molecule, the SAP ([2]; PR 3 h) was 111±18 mm Hg, the CPP ([2]; PR 4 h) was 73±20 mm Hg and the DAP ([2]; PR 4 h) was 78±15 mm Hg. It also gave an HR ([2]; PR 4 h) of 351±51 beats per min, an MAP ([2]; PR 4 h) of 94±17 mm Hg and an SAP ([2]; PR 4 h) of 115±17 mm Hg. For the same molecule, the CPP ([2]; Pre-CA) was 109±13 mm Hg, the DAP ([2]; Pre-CA) was 114±12 mm Hg and the HR ([2]; Pre-CA) was 375±34 beats per min. For the same molecule, the MAP ([2]; Pre-CA) was 127±13 mm Hg, the SAP ([2]; Pre-CA) was 151±13 mm Hg and the “NDS values vs vehicle-treated rats” value [3] was “lower”. For the same molecule, the “1-DL-MTRP plasma concentration, average” value [4, 10] was 34 µg/mL, the “1-DL-MTRP plasma concentration, range” value [4, 10] was 20 to 40 µg/mL and the “1-DL-MTRP hippocampal concentration, average” value [4, 11] was 11.4 µg/g. For the same molecule, the “1-DL-MTRP plasma concentration, average” value [4, 11] was 21 µg/mL, the “drug levels (plasma and brain) as molar concentrations” value ([4]; 96 hours post-ROSC) was 52 to 96 µM and the “Resuscitation, no./total” value ([5]; 800 mg/kg by gavage 16 and 2 h before CA, 8 min CA, 8 min CPR) was 15/17. For the same molecule, the “Time to ROSC” value ([5]; median [quartile 1–quartile 3]) was 481 [370–482] s, the “4-h survival, no./resuscitated” value ([5]; rat, in vivo) was 15/15 and the “96-h survival, no./resuscitated” value ([5]; rat, in vivo) was 10/15. The “Shocks to ROSC” value ([5]; rat, in vivo) was 1 no, the “animals that survived up to 96 hours after CA” value ([5]; vehicle 62%) was 66% and the successfully resuscitated animals ([5]; vehicle 84%) was 88%. The “plasma kynurenine levels, % lower than in vehicle-treated rats” value ([6]; 15 minutes pre-CA, P=0.0243) was 24%, the “plasma kynurenine levels following CA vs vehicle-treated rats” value ([6]; PR 2 hours and PR 96 hours, same time points) was “markedly lower than in vehicle‐treated rats” and the LVEF ([7]; PR 4 h) was 36.8±3.2%. The LVEF ([7]; PR 96 h) was 75.3±3.2%, the hs-cTnT ([8]; PR 4 h) was 4965 [2978–5242] pg/mL and the hs-cTnT ([8]; PR 96 h) was 64 [36–278] pg/mL. The hs-cTnT ([8]; Pre-CA) was 98 [66–111] pg/mL, the “hippocampal kynurenine levels vs vehicle-treated rats” value ([9]; P=0.0409, comparable to naive rats) was “significantly lower than in vehicle‐treated rats” and the “hippocampal 5-HT concentrations” value ([9]; vs naive rats) was “superimposable to those measured in naive rats”.

Source: paper PMC9075408 (Journal of the American Heart Association: Cardiovascular …, 2021)
